Tests used:
[1] = tested on: Ba/F3 cells FLT3-ITD + D835Y; assay: Antiproliferative assay in Ba/F3 cells transfected with FLT3 variants; type: cell-based; settings: Mus musculus, BaF3
[2] = tested on: Ba/F3 cells FLT3-ITD + F691L; assay: as above; type: cell-based; settings: Mus musculus, BaF3
Ba/F3 cells FLT3- ITD = assay: as above; type: cell-based, mouse; settings: for IC50: Mus musculus, BaF3
Ba/F3 cells FLT3 D835Y = assay: as above; type: cell-based; settings: Mus musculus, BaF3
[3] = tested on: relapsed or refractory FLT3-mutated AML; settings: FLT3 inhibitor-naïve patients with relapsed or refractory FLT3-mutated AML; cited from earlier work
FLT3– ITD = FLT3– ITD (Homo sapiens, UniProt P36888, ITD); assay: DiscoverX KINOMEscan competition binding
TEC = TEC (Homo sapiens, UniProt P42680); assay: RBC enzymatic assay, ATP at Km; type: biochemical
How it was run: (§1)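 Recombinant kinases were assayed with ATP at each kinase's Km, and IC50 values were determined.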

[4] = tested on: FLT3-mutant AML cell lines and the PDGFR-α mutant EOL-1 cell line; assay: Apoptosis by PARP cleavage; type: cell-based, human; settings: all 3 FLT3-mutant AML cell lines and EOL-1
How it was run: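 Cells were treated with DMSO vehicle or test compound for 1 or 24 h, then lysed. Apoptosis was assessed by Western blot for PARP cleavage.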

[5] = tested on: primary mononuclear cells from patients with AML; assay: Ex vivo cell viability assay; type: cell-based; settings: Homo sapiens, read-out: median IC50, 186 primary samples from patients with AML
CYP3A5 = CYP3A5 (Homo sapiens, UniProt P20815); assay: Metabolism studies; type: in vitro ADME
MOLM-13 = assay: Antiproliferative assay; type: cell-based; settings: Homo sapiens, MOLM-13, 72 h, read-out: Mean IC50
How it was run: (§2)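 Human AML lines from ATCC or DSMZ, STR-authenticated, mycoplasma-tested every 2 months and grown in source-recommended medium. Cells were exposed in four replicates to increasing concentrations of test compound for 72 h. Proliferation was read with the CellTiter 96 AQueous One (MTS) reagent.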

FLT3-ITD = FLT3-ITD (Homo sapiens, UniProt P36888); assay: RBC enzymatic assay, ATP at Km; type: biochemical
How it was run: as §1

[6] = tested on: samples from patients with MDS/MPN; assay: Ex vivo cell viability assay; type: cell-based; settings: Homo sapiens, read-out: median IC50
How it was run: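 Freshly isolated patient mononuclear cells (peripheral blood or bone marrow) were plated at 10,000 cells/well. They were given a seven-point, 3-fold dilution series from 10 to 0.0137 µmol/L, made from DMSO stocks, and incubated 3 days. Growth was read by MTS; absorbance was background-subtracted and normalised to untreated wells. IC50 was obtained per sample and the median taken.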

ERBB = ERBB (Homo sapiens, UniProt P04626); assay: RBC enzymatic assay, ATP at Km; type: biochemical
How it was run: as §1

[7] = tested on: MV4–11 FLT3-ITD xenograft; assay: MV4–11 subcutaneous xenograft study; type: in vivo, BALB/c nu/nu mice
FLT3 ITD/F691L = FLT3 ITD/F691L (Homo sapiens, UniProt P36888, F691L/ITD); assay: DiscoverX KINOMEscan competition binding
HEL92.1.7 = assay: Antiproliferative assay; type: cell-based; settings: Homo sapiens, HEL 92.1.7, 72 h, read-out: Mean IC50
How it was run: as §2

[8] = molecular target: hERG potassium ion channel (Homo sapiens, UniProt Q12809); assay: hERG inhibition
EOL-1 = assay: Antiproliferative assay; type: cell-based; settings: Homo sapiens, EOL1, 72 h, read-out: Mean IC50
How it was run: as §2

THP-1 = assay: Antiproliferative assay; type: cell-based; settings: Homo sapiens, THP-1, 72 h, read-out: Mean IC50
How it was run: as §2

[9] = 28-day GLP repeat-dose toxicology study; type: in vivo; settings: dogs, up to highest dose tested of 600 mg/kg orally
phosphorylation of FLT3 = assay: Western blot analysis of kinase inhibition; type: cell-based; settings: Fig. 2B
How it was run: (§3)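 Cells were exposed to vehicle DMSO or a concentration range of test compound for 1 or 24 h, then lysed. Blots were probed for total and phosphorylated FLT3 (pY589/591), STAT5 (pY694) and ERK1/2 (pT202/204). Images are representative of 3 biological repeats.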

FLT3 = FLT3 (Homo sapiens, UniProt P36888); assay: Plasma inhibition assay; settings: phase I doses yielding plasma concentrations up to 1 μmol/L
[10] = Cardiovascular study in dogs; type: in vivo
phosphorylation of STAT5 = assay: Western blot analysis of kinase inhibition; type: cell-based; settings: Fig. 2B
How it was run: as §3

CYP3A4 = CYP3A4 (Homo sapiens, UniProt P08684); assay: Metabolism studies; type: in vitro ADME
[11] = tested on: phosphorylation of ERK1/2; assay: Western blot analysis of kinase inhibition; type: cell-based; settings: Fig. 2B
How it was run: as §3

FLT3 D833Q (TKD) = FLT3 D833Q (TKD) (Homo sapiens, UniProt P36888); assay: DiscoverX KINOMEscan competition binding
[12] = Phase I trial tolerability; type: in vivo, patients with AML and MDS/MPN; settings: doses that yield plasma concentrations up to 1 μmol/L

FLT3-ITD, sequence (P36888 564-993, change not shown): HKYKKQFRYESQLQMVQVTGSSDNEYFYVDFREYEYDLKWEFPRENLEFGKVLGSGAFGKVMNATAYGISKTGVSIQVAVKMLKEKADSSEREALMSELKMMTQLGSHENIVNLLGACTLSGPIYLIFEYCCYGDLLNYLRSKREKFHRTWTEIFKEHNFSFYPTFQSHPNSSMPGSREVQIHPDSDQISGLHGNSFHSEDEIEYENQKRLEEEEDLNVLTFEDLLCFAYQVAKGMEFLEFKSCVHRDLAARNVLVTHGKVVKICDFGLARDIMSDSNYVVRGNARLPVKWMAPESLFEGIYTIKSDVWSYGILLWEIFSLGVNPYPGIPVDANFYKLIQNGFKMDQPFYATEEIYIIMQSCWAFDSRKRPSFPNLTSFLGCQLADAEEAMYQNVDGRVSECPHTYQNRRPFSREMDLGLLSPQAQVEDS
FLT3, sequence (P36888 27-993): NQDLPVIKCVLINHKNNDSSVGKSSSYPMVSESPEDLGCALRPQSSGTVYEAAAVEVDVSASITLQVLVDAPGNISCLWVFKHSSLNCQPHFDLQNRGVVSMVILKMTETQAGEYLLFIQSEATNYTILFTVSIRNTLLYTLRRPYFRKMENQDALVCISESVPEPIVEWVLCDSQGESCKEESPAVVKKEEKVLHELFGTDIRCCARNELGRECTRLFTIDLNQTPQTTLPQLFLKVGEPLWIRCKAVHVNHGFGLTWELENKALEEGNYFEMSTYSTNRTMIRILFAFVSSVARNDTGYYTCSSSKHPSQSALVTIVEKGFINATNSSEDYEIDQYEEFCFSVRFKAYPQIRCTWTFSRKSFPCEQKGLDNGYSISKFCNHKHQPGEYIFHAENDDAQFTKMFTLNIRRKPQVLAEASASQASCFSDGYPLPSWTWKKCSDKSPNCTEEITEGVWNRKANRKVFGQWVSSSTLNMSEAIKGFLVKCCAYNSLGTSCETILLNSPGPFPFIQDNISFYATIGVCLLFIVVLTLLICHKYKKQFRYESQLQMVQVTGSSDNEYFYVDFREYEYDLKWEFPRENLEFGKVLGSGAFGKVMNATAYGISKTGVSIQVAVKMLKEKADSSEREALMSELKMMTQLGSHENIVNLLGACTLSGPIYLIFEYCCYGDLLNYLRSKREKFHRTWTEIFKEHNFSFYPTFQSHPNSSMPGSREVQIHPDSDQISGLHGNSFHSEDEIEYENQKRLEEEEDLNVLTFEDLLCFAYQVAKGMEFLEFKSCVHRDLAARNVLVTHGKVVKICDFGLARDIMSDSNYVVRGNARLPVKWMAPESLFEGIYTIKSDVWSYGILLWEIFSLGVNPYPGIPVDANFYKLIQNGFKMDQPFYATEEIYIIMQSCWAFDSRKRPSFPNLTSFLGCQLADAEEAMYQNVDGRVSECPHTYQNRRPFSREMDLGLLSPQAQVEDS
hERG potassium ion channel, sequence (Q12809 whole entry): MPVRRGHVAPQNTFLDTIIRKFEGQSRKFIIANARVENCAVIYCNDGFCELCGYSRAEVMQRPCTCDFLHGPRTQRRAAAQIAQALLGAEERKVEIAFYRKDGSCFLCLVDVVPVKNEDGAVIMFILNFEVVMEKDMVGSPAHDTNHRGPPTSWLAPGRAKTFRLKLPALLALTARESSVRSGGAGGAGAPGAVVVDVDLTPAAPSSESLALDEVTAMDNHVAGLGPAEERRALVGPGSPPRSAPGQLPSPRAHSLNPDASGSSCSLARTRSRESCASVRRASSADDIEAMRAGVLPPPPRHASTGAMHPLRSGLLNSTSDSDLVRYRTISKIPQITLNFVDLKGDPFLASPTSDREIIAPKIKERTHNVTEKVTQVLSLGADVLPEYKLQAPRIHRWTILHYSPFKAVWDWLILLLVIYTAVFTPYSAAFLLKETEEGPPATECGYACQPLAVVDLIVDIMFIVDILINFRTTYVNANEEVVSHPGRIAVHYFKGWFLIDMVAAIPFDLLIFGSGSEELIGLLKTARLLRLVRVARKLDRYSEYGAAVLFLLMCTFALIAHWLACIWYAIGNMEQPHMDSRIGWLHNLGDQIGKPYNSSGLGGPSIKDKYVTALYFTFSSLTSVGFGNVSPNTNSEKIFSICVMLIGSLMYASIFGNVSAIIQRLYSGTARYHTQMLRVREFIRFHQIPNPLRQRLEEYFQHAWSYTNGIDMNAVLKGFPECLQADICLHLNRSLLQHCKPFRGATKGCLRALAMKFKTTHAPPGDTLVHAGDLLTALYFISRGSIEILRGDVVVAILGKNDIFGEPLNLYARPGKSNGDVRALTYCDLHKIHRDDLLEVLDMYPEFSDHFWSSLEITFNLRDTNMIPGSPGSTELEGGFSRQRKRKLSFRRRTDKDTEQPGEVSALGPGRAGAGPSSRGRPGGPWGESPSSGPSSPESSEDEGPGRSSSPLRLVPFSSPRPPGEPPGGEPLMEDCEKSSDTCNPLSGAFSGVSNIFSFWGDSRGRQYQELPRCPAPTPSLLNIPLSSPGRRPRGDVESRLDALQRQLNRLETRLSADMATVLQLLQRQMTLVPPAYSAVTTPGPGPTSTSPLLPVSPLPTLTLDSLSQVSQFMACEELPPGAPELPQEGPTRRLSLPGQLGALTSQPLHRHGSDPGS
ERBB, sequence (P04626 23-1255): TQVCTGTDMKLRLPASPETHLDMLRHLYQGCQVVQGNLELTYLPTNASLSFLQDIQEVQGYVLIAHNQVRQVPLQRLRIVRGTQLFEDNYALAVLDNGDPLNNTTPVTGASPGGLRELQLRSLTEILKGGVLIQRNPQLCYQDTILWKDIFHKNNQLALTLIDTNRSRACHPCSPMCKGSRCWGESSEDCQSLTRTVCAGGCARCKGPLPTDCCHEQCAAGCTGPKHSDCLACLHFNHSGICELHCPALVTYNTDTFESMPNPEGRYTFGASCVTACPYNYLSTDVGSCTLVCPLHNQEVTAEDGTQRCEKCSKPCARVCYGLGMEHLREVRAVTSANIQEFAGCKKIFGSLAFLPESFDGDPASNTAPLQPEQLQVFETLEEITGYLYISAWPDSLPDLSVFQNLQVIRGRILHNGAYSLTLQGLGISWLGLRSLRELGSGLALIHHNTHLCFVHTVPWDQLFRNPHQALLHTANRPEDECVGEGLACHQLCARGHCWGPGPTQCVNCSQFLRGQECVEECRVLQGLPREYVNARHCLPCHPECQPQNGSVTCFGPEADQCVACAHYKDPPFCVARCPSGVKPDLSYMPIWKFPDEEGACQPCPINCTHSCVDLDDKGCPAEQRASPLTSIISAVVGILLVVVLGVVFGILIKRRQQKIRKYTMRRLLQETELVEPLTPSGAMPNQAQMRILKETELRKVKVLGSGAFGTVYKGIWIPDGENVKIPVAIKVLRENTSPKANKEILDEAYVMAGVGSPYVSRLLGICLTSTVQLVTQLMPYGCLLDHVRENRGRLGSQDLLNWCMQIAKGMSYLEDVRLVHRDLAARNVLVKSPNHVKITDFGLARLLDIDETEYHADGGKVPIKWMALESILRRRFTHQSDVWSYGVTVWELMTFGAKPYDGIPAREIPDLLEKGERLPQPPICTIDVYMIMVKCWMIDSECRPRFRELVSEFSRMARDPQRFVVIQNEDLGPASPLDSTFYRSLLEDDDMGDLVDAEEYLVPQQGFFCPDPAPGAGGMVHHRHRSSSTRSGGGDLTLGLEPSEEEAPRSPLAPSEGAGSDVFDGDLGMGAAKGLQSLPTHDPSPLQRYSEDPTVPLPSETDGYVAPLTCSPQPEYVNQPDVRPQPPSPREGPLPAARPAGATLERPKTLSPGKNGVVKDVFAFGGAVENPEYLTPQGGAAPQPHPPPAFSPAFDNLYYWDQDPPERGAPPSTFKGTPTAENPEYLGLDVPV
FLT3 D833Q (TKD), sequence (P36888 610-943, stated change not applied): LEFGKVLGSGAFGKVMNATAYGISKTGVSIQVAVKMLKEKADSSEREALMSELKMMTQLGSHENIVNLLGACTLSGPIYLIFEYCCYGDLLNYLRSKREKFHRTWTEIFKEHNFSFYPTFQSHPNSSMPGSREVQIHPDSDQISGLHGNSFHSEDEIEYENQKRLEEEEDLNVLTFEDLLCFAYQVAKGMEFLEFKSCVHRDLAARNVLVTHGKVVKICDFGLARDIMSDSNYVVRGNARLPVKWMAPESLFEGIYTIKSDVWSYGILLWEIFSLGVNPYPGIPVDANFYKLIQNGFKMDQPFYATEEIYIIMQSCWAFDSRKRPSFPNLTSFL
FLT3 ITD/F691L, sequence (P36888 564-993 F691L): as the sequence (P36888 564-993, change not shown) above, with F128L counted along it
CYP3A4, sequence (P08684 whole entry): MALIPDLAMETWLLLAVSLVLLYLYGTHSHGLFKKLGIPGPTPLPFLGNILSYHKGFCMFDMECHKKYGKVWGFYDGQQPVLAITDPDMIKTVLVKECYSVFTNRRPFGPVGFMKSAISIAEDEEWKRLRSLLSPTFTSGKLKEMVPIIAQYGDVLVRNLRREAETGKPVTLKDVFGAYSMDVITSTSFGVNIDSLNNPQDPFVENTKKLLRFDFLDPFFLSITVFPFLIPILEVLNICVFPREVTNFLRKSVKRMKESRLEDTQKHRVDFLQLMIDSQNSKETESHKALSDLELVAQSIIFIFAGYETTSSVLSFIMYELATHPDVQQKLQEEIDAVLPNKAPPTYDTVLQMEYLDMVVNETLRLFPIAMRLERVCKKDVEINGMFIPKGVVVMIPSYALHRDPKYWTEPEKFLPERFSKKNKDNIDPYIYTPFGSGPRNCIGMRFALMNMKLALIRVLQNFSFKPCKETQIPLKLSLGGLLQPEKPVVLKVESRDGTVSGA
FLT3– ITD, sequence (P36888 564-993, change not shown): as the sequence (P36888 564-993, change not shown) above

In the case of `CC1(COc2ccc3c(c2)ncn3-c2ccc3cccc(N4CCC(N)CC4)c3n2)COC1` [Crenolanib, crenolanib], the IC50 [1] is reported as 37 ± 13 nM, the IC50 [2] is reported as 286 ± 9 nM and the IC50 (Ba/F3 cells FLT3- ITD) is reported as 38 ± 8 nM. The IC50 (Ba/F3 cells FLT3 D835Y) was 831 ± 195 nM.
In the case of `CCc1nc(C(N)=O)c(Nc2ccc(N3CCC(N4CCN(C)CC4)CC3)c(OC)c2)nc1NC1CCOCC1` [Gilteritinib, gilteritinib], the event-free survival [3] is given as 2.8 months, the response rate [3] is given as 34% and the IC50 [1] is given as 9 ± 5 nM. It also gave an IC50 [2] of 96 ± 6 nM, an IC50 (Ba/F3 cells FLT3- ITD) of 28 ± 2 nM and an IC50 (Ba/F3 cells FLT3 D835Y) of 521 ± 68 nM.
In the case of `Cc1cnc(-c2ccc(-c3ccc(NC(=O)Nc4c(F)cc(F)cc4F)cc3F)c3c2C(=O)NC3)[nH]1` [luxeptinib, Luxeptinib], the Kd (FLT3– ITD) is reported as 3.1 nM, the IC50 (TEC) is reported as 139 nM and the “concentration inducing apoptosis (PARP cleavage)” value [4] is reported as no more than 5 nmol/L. The IC50 [5] was 94.5 nM, the “involvement of CYP3A5 in metabolism” value (CYP3A5) was “involved in the metabolism” and the IC50 (MOLM-13) was 0.395 nM. The IC50 (FLT3-ITD; FLT3-ITD, recombinant kinase with ATP concentration at the Km) was 0.8 nM, the “fold lower inhibitory concentration for recombinant FLT-ITD than WT FLT3” value (FLT3-ITD; recombinant kinases) was 10 fold and the IC50 [6] was less than 200 nM. For the same molecule, the IC50 (ERBB) was greater than 1000 nM, the “mice with tumor growth completely suppressed out to 120 days” value ([7]; 300 mg/kg twice a day, oral gavage, 28 days) was 10 of 11 and the “weight loss or clinically apparent adverse events” value ([7]; doses up to 300 mg/kg twice a day, mice) was “No weight loss or clinically apparent adverse events”. The “Inhibition of tumor growth” value ([7]; lowest dose of 20 mg/kg/day, oral, 28 days) was “apparent”, the “response of regrown tumors to second 28-day treatment” value ([7]; re-treatment at 300 mg/kg twice a day, 100 and 300 mg/kg groups) was “All tumors that regrew in these two groups responded” and the Kd (FLT3 ITD/F691L) was 16 nM. For the same molecule, the IC50 (HEL92.1.7) was 4690 nM, the “inhibition of hERG potassium ion channel” value [8] was “did not inhibit” and the IC50 (EOL-1) was 0.045 nM. The IC50 (THP-1) was 2970 nM, the “hematologic, cardiovascular or other organ toxicities” value [9] was “No hematologic, cardiovascular or other organ toxicities were observed” and the “phosphorylation of FLT3” value (phosphorylation of FLT3) was “potently reduces the phosphorylation”. For the same molecule, the IC50 [1] was 22 ± 9 nM, the “inhibition of FLT3 in a plasma inhibition assay” value (FLT3) was “almost complete inhibition” and the IC50 [2] was 9 ± 1 nM. The “effect on QTc or any other parameter of heart function” value [10] was “no effect”, the “phosphorylation of downstream STAT5” value (phosphorylation of STAT5) was “reduces the phosphorylation” and the “involvement of CYP3A4 in metabolism” value (CYP3A4) was “involved in the metabolism”. The “phosphorylation of downstream ERK1/2” value [11] was “reduces the phosphorylation”, the “fold more potent than quizartinib” value (Ba/F3 cells FLT3- ITD; FLT3-ITD in the Ba/F3 system) was 4 fold and the IC50 (Ba/F3 cells FLT3- ITD) was 1 ± 0.2 nM. The Kd (FLT3 D833Q (TKD)) was 6.4 nM, the IC50 (Ba/F3 cells FLT3 D835Y) was 6 ± 0.4 nM and the “tolerability in phase I trial” value [12] was “generally well tolerated”.

— paper PMC9256809 (Molecular Cancer Therapeutics, 2022)
